Source: ChEMBL document CHEMBL1123801, “Synthesis and antifungal activity of new 1-vinylimidazoles” (1987)
In brackets after ≈: the same amount, converted by molar mass.

Tested on: Candida albicans
Experiment: Minimum inhibitory concentration against Candida albicans IFO 1388
Format: functional
Conditions: not given
Summary of the method: (§1)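 Agar dilution on Sabouraud's glucose agar. Inocula 1×10^6 cells/mL for the yeast strains (C. albicans IFO 1060, 1388) and 1×10^6 conidia/mL for the dermatophytes (T. mentagrophytes IFO 5809, 5810; T. rubrum IFO 5467, 5807). MIC in μg/mL, lowest value of duplicated experiments.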

Row | MIC | Compound
1 | 12.5 µg/mL (≈ 39.5 µM) | C=C(c1ccccc1OCc1ccsc1Cl)n1ccnc1

Tested on: Trichophyton benhamiae
Experiment: Minimum inhibitory concentration against Trichophyton asteroides
Format: functional
Conditions: not given
Summary of the method: (§2)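 Broth microdilution in Sabouraud's glucose broth. Final inocula 1×10^5 cells/mL for the yeast (C. albicans) and 1×10^5 conidia/mL for the mold (A. fumigatus) and the dermatophyte (T. asteroides). MIC read as the fungistatic end point. Lowest value of duplicated experiments.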

Row | Compound | MIC
2 | COc1ccc(Cl)cc1/C(=C/c1ccccc1)n1ccnc1 | 6.2 µg/mL (≈ 19.9 µM)
3 | C=C(c1ccccc1OCCc1ccc(Cl)cc1)n1ccnc1 | 0.1 µg/mL (≈ 0.308 µM)
4 | C/C(CN(C)C)=C(/c1ccccc1OCC(C)C)n1ccnc1 | 25 µg/mL (≈ 79.8 µM)
5 | C/C=C(\c1cc(Cl)ccc1OCCC)n1ccnc1 | 0.1 µg/mL (≈ 0.361 µM)
6 | C=C(c1ccccc1OCc1ccsc1Cl)n1ccnc1 | 0.1 µg/mL (≈ 0.316 µM)

More lines, in order of falling MIC, values ahead:

Row | MIC | Compound
7 | 6.3 µg/mL (≈ 18.5 µM) | CC(C)COc1ccccc1/C(=C\CN1CCOCC1)n1ccnc1
8 | 0.8 µg/mL (≈ 2.74 µM) | C=C(c1cc(Cl)ccc1OCCC(C)C)n1cncn1
9 | 0.8 µg/mL (≈ 2.74 µM) | CCC(CC)=C(c1cc(Cl)ccc1OC)n1cncn1
10 | 0.8 µg/mL (≈ 2.3 µM) | CCC(CC)=C(c1cc(Cl)ccc1OCCC(C)C)n1cncn1
11 | 0.1 µg/mL (≈ 0.413 µM) | C=C(c1ccccc1OCC(C)C)n1ccnc1
12 | 0.1 µg/mL (≈ 0.352 µM) | CC(C)=C(c1ccccc1OCC(C)(C)C)n1ccnc1

Tested on: Candida albicans
Experiment: Inhibition of pseudomycelium formation of Candida albicans.
Format: functional
Conditions: read-out: MEC
Summary of the method: (§3)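 C. albicans KE-2 (clinical isolate), final inoculum 1×10^6 yeast cells/mL in EMEM with 20% calf serum. Compounds serially diluted by the microtiter dilution system used for MICs. After incubation, wells Giemsa-stained (5% in phosphate buffer) and examined microscopically. MEC (μg/mL) = lowest concentration preventing typical pseudomycelium formation. Lowest value of duplicated experiments.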

Row | Compound | minimal effective concentration
13 | C=C(c1ccccc1OCC(C)C)n1ccnc1 | 0.63 µg/mL
14 | C=C(c1cc(Cl)ccc1OCCC(C)C)n1cncn1 | 20 µg/mL
15 | CCC(CC)=C(c1cc(Cl)ccc1OC)n1cncn1 | 1.25 µg/mL
16 | COc1ccc(Cl)cc1/C(=C/c1ccccc1)n1ccnc1 | > 20 µg/mL
17 | C/C(CN(C)C)=C(/c1ccccc1OCC(C)C)n1ccnc1 | 1.25 µg/mL
18 | CC(C)=C(c1ccccc1OCC(C)(C)C)n1ccnc1 | 0.31 µg/mL
19 | C/C=C(\c1cc(Cl)ccc1OCCC)n1ccnc1 | 0.63 µg/mL
20 | CCC(CC)=C(c1cc(Cl)ccc1OCCC(C)C)n1cncn1 | 1.25 µg/mL
21 | CC(C)COc1ccccc1/C(=C\CN1CCOCC1)n1ccnc1 | 2.5 µg/mL
22 | C=C(c1ccccc1OCc1ccsc1Cl)n1ccnc1 | 0.8 µg/mL

Tested on: Trichophyton rubrum
Experiment: Minimum inhibitory concentration against Trichophyton rubrum IFO 5467
Format: functional
Conditions: not given
Summary of the method: as §1

Row | MIC | Compound
23 | 0.4 µg/mL (≈ 1.26 µM) | C=C(c1ccccc1OCc1ccsc1Cl)n1ccnc1

Tested on: Aspergillus fumigatus
Experiment: Minimum inhibitory concentration (MIC) against Aspergillus fumigatus
Format: functional
Conditions: not given
Summary of the method: as §2

Row | Compound | MIC
24 | COc1ccc(Cl)cc1/C(=C/c1ccccc1)n1ccnc1 | 25 µg/mL (≈ 80.4 µM)
25 | C=C(c1ccccc1OCCc1ccc(Cl)cc1)n1ccnc1 | 0.4 µg/mL (≈ 1.23 µM)
26 | C/C(CN(C)C)=C(/c1ccccc1OCC(C)C)n1ccnc1 | > 100 µg/mL
27 | C/C=C(\c1cc(Cl)ccc1OCCC)n1ccnc1 | 1.6 µg/mL (≈ 5.78 µM)
28 | C=C(c1ccccc1OCc1ccsc1Cl)n1ccnc1 | 1.6 µg/mL (≈ 5.05 µM)

The remaining lines, values ahead:

Row | MIC | Compound
29 | > 100 µg/mL | CC(C)COc1ccccc1/C(=C\CN1CCOCC1)n1ccnc1
30 | > 100 µg/mL | C=C(c1cc(Cl)ccc1OCCC(C)C)n1cncn1
31 | 100 µg/mL (≈ 343 µM) | CCC(CC)=C(c1cc(Cl)ccc1OC)n1cncn1
32 | > 100 µg/mL | CCC(CC)=C(c1cc(Cl)ccc1OCCC(C)C)n1cncn1
33 | 1.6 µg/mL (≈ 6.6 µM) | C=C(c1ccccc1OCC(C)C)n1ccnc1
34 | 6.3 µg/mL (≈ 22.2 µM) | CC(C)=C(c1ccccc1OCC(C)(C)C)n1ccnc1

Tested on: Trichophyton benhamiae
Experiment: Minimum inhibitory concentration against Trichophyton mentagrophytes IFO 5809
Format: functional, Arthroderma benhamiae
Conditions: not given
Summary of the method: as §1

Row | MIC | Compound
35 | 1.6 µg/mL (≈ 5.05 µM) | C=C(c1ccccc1OCc1ccsc1Cl)n1ccnc1

Tested on: Trichophyton benhamiae
Experiment: Minimum inhibitory concentration against Trichophyton mentagrophytes IFO 5810
Format: functional, Arthroderma benhamiae
Conditions: not given
Summary of the method: as §1

Row | MIC | Compound
36 | 0.8 µg/mL (≈ 2.53 µM) | C=C(c1ccccc1OCc1ccsc1Cl)n1ccnc1

Tested on: Candida albicans
Experiment: Minimum inhibitory concentration (MIC) against Candida albicans
Format: functional
Conditions: not given
Summary of the method: as §2

Row | Compound | MIC
37 | COc1ccc(Cl)cc1/C(=C/c1ccccc1)n1ccnc1 | 12.5 µg/mL (≈ 40.2 µM)
38 | C=C(c1ccccc1OCCc1ccc(Cl)cc1)n1ccnc1 | 25 µg/mL (≈ 77 µM)
39 | C/C(CN(C)C)=C(/c1ccccc1OCC(C)C)n1ccnc1 | > 100 µg/mL
40 | C/C=C(\c1cc(Cl)ccc1OCCC)n1ccnc1 | 25 µg/mL (≈ 90.3 µM)
41 | C=C(c1ccccc1OCc1ccsc1Cl)n1ccnc1 | 6.2 µg/mL (≈ 19.6 µM)

Continued, values first:

Row | MIC | Compound
42 | > 100 µg/mL | CC(C)COc1ccccc1/C(=C\CN1CCOCC1)n1ccnc1
43 | > 100 µg/mL | C=C(c1cc(Cl)ccc1OCCC(C)C)n1cncn1
44 | 100 µg/mL (≈ 343 µM) | CCC(CC)=C(c1cc(Cl)ccc1OC)n1cncn1
45 | > 100 µg/mL | CCC(CC)=C(c1cc(Cl)ccc1OCCC(C)C)n1cncn1
46 | 100 µg/mL (≈ 413 µM) | C=C(c1ccccc1OCC(C)C)n1ccnc1
47 | 25 µg/mL (≈ 87.9 µM) | CC(C)=C(c1ccccc1OCC(C)(C)C)n1ccnc1

Tested on: Trichophyton rubrum
Experiment: Minimum inhibitory concentration against Trichophyton rubrum IFO 5807
Format: functional
Conditions: not given
Summary of the method: as §1

Row | MIC | Compound
48 | 0.8 µg/mL (≈ 2.53 µM) | C=C(c1ccccc1OCc1ccsc1Cl)n1ccnc1

Tested on: Candida albicans
Experiment: Inhibitory effect on pseudomycelium formation of candida albicans.
Format: functional
Conditions: read-out: MEC
Summary of the method: as §3

Row | Compound | minimal effective concentration
49 | C=C(c1ccccc1OCCc1ccc(Cl)cc1)n1ccnc1 | 1.25 µg/mL

Tested on: Candida albicans
Experiment: Minimum inhibitory concentration against Candida albicans IFO 1060
Format: functional
Conditions: not given
Summary of the method: as §1

Row | MIC | Compound
50 | 12.5 µg/mL (≈ 39.5 µM) | C=C(c1ccccc1OCc1ccsc1Cl)n1ccnc1
